Test [1] concerns the target T1, Melanocortin receptor 4 (Homo sapiens, UniProt P32245). The test is described as follows: Antagonist activity at human FLAG-tagged MC4R expressed in HEK293 cells assessed as reduction in NDP-MSH-induced intracellular cAMP accumulation after 2 hrs by AlphaScreen assay. Type of test: functional, cell-based. Particulars: read-out: pA2 (converted). In a few lines: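 Stable hMC4R-Flag HEK293 cells in IBMX-containing HBSS stimulation buffer with AlphaScreen cAMP beads, 10,000 cells/well, stimulated 2 h at room temperature. Antagonist ligands tested dose-dependently against NDP-MSH stimulation; pA2 from Schild regression. Duplicate points, at least three independent experiments.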
For orientation: cAMP levels reflect the balance of adenylyl cyclase and phosphodiesterase activity.

Test [2] addresses T1, Melanocortin receptor 4. Put plainly: Agonist activity at human FLAG-tagged MC4R expressed in HEK293 cells assessed as induction of intracellular cAMP accumulation at 10 uM after 2 hrs by AlphaScreen assay relative to NDP-MSH. Type of test: functional, cell-based. In outline: (§1)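 Stable HEK293 lines (G418 selection) carrying the receptor in pcDNA3, detached with Versene and resuspended in HBSS stimulation buffer containing 0.5 mM IBMX, 5 mM HEPES, 0.1% BSA, pH 7.4, with anti-cAMP acceptor beads; 10,000 cells/well. Ligand 10^-13 to 10^-4 M final, 2 h at room temperature in the dark, then donor beads in lysis buffer for 2 h. Duplicates, ≥3 experiments; curves normalized and flipped relative to controls.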

Test [3] has as its target T1, Melanocortin receptor 4. Put plainly: Agonist activity at human FLAG-tagged MC4R expressed in HTLA cells assessed as induction of beta-arrestin recruitment at 10 uM after 18 hrs by Presto-tango assay relative to NDP-MSH. Type of test: cell-based. In outline:
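HTLA cells (HEK293 with tTA-luciferase reporter and β-arrestin2-TEV) transiently transfected by calcium phosphate with hMC4R PRESTO-Tango construct (4 µg/plate), held 15–24 h at 35 °C and 3% CO2, then plated at 20,000 cells/well in 1% dialyzed FBS. Ligands 10^-12 to 10^-5 M in HEPES/HBSS pH 7.4, 18 h at 37 °C; Bright-Glo luminescence. Duplicates, ≥3 experiments.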
(In general: Arrestin recruitment assays detect the binding of arrestin to an activated receptor.)

Test [4] addresses Melanocortin receptor 4 (Mus musculus) (UniProt P56450). The test is described as follows: Agonist activity at mouse MC4R expressed in HEK293 cells assessed as induction of intracellular cAMP accumulation after 2 hrs by AlphaScreen assay. Type of test: functional, cell-based. In a few lines:
as §1

Test [5] has the same target. The test is described as follows: Effect on protein-protein interaction of mouse Nano-Luc-tagged MC4R/mouse Halo-tagged MC4R homodimer expressed in HEK293 cells at 10^-9 to 10^-5 M up to 10 mins by BRET assay. Type of test: cell-based.
For test [6], the target named is T1, Melanocortin receptor 4. Put plainly: Selectivity ratio of EC50 for agonist activity at human FLAG-tagged MC4R expressed in HTLA cells assessed as induction of beta-arrestin recruitment to EC50 for agonist activity at human FLAG-tagged MC4R expressed in HEK293 cells assessed as induction of intracellular cAMP accumulation. The format is functional, cell-based.

The target of test [7] is Melanocortin receptor 4 (Mus musculus) (UniProt P56450). The test is described as follows: Decrease in protein-protein interaction of mouse Nano-Luc-tagged MC4R/mouse Halo-tagged MC4R homodimer expressed in HEK293 cells up to 10 mins by BRET assay. The format is cell-based. (BRET reads energy transfer from a luciferase to a nearby fluorophore.)
Melanocortin receptor 4 (Mus musculus), sequence (P56450 whole entry): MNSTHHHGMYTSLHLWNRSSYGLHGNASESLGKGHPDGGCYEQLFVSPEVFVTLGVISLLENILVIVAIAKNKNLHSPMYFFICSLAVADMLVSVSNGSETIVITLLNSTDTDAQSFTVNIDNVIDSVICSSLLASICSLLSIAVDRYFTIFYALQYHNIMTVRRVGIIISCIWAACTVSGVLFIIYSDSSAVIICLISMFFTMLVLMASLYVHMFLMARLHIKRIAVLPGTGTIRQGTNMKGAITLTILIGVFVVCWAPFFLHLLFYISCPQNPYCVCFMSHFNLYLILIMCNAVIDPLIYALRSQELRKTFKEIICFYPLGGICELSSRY
In test [8] the target is T1, Melanocortin receptor 4. Put plainly: Agonist activity at human FLAG-tagged MC4R expressed in HEK293 cells assessed as induction of intracellular cAMP accumulation after 2 hrs by AlphaScreen assay. The format is functional, cell-based.

The structures appear in SMILES notation. Active and inactive are the calls of the source. The rule behind the calls is not given here. Non-standard residues stand in square brackets, D forms with d. Residues, ends and D or L forms follow the SMILES beside them. d2Nal = N[C@H](Cc1ccc2ccccc2c1)C(=O)O

In general, EC50 refers to the concentration at which the effect is half-maximal.

T1 sequence (P32245 whole entry): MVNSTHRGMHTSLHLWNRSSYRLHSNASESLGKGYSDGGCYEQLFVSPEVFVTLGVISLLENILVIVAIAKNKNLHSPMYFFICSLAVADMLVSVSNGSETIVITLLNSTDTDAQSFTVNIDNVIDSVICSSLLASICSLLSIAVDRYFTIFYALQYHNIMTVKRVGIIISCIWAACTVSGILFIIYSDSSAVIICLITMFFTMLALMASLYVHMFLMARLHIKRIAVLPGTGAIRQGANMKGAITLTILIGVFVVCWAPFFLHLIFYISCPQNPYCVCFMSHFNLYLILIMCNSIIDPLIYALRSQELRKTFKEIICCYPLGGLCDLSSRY

Regarding `CC(=O)N[C@@H](Cc1cnc[nH]1)C(=O)N[C@H](Cc1ccc2ccccc2c1)C(=O)N[C@@H](CCCNC(=N)N)C(=O)N[C@@H](Cc1c[nH]c2ccccc12)C(N)=O`, the Kb in test [1] is 15.1 nM.

Regarding `CC(=O)N[C@@H](Cc1cnc[nH]1)C(=O)N[C@H](Cc1ccc2ccccc2c1)C(=O)N[C@@H](CCCNC(=N)N)C(=O)N[C@@H](Cc1c[nH]c2ccccc12)C(=O)NCCCOCCOCCOCCCNC(=O)COCC(=O)N[C@@H](Cc1cnc[nH]1)C(=O)N[C@H](Cc1ccc2ccccc2c1)C(=O)N[C@@H](CCCNC(=N)N)C(=O)N[C@@H](Cc1c[nH]c2ccccc12)C(N)=O`, the Activity stood at 70% in test [2] and 10% in test [3]. In addition, the Kb in test [1] was 15.8 nM. Besides, the result in test [4] and in test [5] was inactive.

Take `CC(=O)N[C@@H](Cc1cnc[nH]1)C(=O)N[C@H](Cc1ccccc1)C(=O)N[C@@H](CCCNC(=N)N)C(=O)N[C@@H](Cc1c[nH]c2ccccc12)C(=O)NCCCOCCOCCOCCCNC(=O)COCC(=O)N[C@@H](Cc1cnc[nH]1)C(=O)N[C@H](Cc1ccc2ccccc2c1)C(=O)N[C@@H](CCCNC(=N)N)C(=O)N[C@@H](Cc1c[nH]c2ccccc12)C(N)=O`: the Activity in test [3] came to 45%. Further, the Ratio EC50 in test [6] worked out at 3000. The outcome in test [4] was Active.

As for `CC(=O)N[C@@H](Cc1cnc[nH]1)C(=O)N[C@H](Cc1ccc2ccccc2c1)C(=O)N[C@@H](CCCNC(=N)N)C(=O)N[C@@H](Cc1c[nH]c2ccccc12)C(=O)N1CCC[C@H]1C(=O)NCC(=O)N1CCC[C@H]1C(=O)NCC(=O)N1CCC[C@H]1C(=O)NCC(=O)N1CCC[C@H]1C(=O)NCC(=O)N1CCC[C@H]1C(=O)NCC(=O)N1CCC[C@H]1C(=O)NCC(N)=O` (Ac-H[d2Nal]RWPGPGPGPGPGPG-NH2), the Activity in test [2] is 55%; in test [3], 30%. Besides, in test [1], the Kb was 52.5 nM.

For `CC(=O)N[C@@H](Cc1cnc[nH]1)C(=O)N[C@H](Cc1ccc2ccccc2c1)C(=O)N[C@@H](CCCNC(=N)N)C(=O)N[C@@H](Cc1c[nH]c2ccccc12)C(=O)NCCCOCCOCCOCCCNC(=O)COCC(N)=O`, the values for the Activity in test [2] and in test [3] were 55% and 15%, respectively. Further, the Kb in test [1] was 7.59 nM.

Regarding `CC(=O)N[C@@H](Cc1cnc[nH]1)C(=O)N[C@H](Cc1ccccc1)C(=O)N[C@@H](CCCNC(=N)N)C(=O)N[C@@H](Cc1c[nH]c2ccccc12)C(=O)NCCCOCCOCCOCCCNC(=O)COCC(=O)N[C@@H](Cc1cnc[nH]1)C(=O)N[C@H](Cc1ccccc1)C(=O)N[C@@H](CCCNC(=N)N)C(=O)N[C@@H](Cc1c[nH]c2ccccc12)C(N)=O`, the result in test [4] was Active. Further, in test [7], the Activity entry was “Dose-dependent effect”.

Regarding `CC(=O)N[C@@H](Cc1c[nH]cn1)C(=O)N[C@H](Cc1ccc2ccccc2c1)C(=O)N[C@@H](CCCN=C(N)N)C(=O)N[C@@H](Cc1c[nH]c2ccccc12)C(N)=O`, the Activity in test [2] is 50%; in test [3], 30%. Also, the outcome in test [4] and in test [5] was inactive.

In the case of `N=C(N)NCCC[C@H](NC(=O)[C@@H](Cc1ccc2ccccc2c1)NC(=O)[C@H](Cc1cnc[nH]1)NC(=O)COCC(=O)NCCCOCCOCCOCCCN)C(=O)N[C@@H](Cc1c[nH]c2ccccc12)C(N)=O`, the Activity in test [2] was determined as 50%; in test [3], 20%. Moreover, the Kb in test [1] was 13.5 nM.

Regarding `CC(=O)N[C@@H](Cc1cnc[nH]1)C(=O)N[C@H](Cc1ccccc1)C(=O)N[C@@H](CCCNC(=N)N)C(=O)N[C@@H](Cc1c[nH]c2ccccc12)C(N)=O`, the result in test [4] was Active. Also, in test [7], the Activity result was “Dose-dependent effect”.

As for `CC(=O)N[C@@H](Cc1cnc[nH]1)C(=O)N[C@H](Cc1ccc2ccccc2c1)C(=O)N[C@@H](CCCNC(=N)N)C(=O)N[C@@H](Cc1c[nH]c2ccccc12)C(=O)N1CCC[C@H]1C(=O)NCC(=O)N1CCC[C@H]1C(=O)NCC(=O)N1CCC[C@H]1C(=O)NCC(=O)N1CCC[C@H]1C(=O)NCC(=O)N1CCC[C@H]1C(=O)NCC(=O)N1CCC[C@H]1C(=O)NCC(=O)N[C@@H](Cc1cnc[nH]1)C(=O)N[C@H](Cc1ccccc1)C(=O)N[C@@H](CCCNC(=N)N)C(=O)N[C@@H](Cc1c[nH]c2ccccc12)C(N)=O`, in test [3], the Activity was 55%. Moreover, in test [6], the Ratio EC50 was found to be 3000.

Consider `CC(=O)N[C@@H](Cc1cnc[nH]1)C(=O)N[C@H](Cc1ccc2ccccc2c1)C(=O)N[C@@H](CCCNC(=N)N)C(=O)N[C@@H](Cc1c[nH]c2ccccc12)C(=O)NCCCOCCOCCOCCCNC(=O)COCC(=O)N[C@@H](Cc1cnc[nH]1)C(=O)N[C@H](Cc1ccccc1)C(=O)N[C@@H](CCCNC(=N)N)C(=O)N[C@@H](Cc1c[nH]c2ccccc12)C(N)=O`, for which the Activity in test [3] was 20%. The Ratio EC50 in test [6] was 3000.

On to `CC(=O)N[C@@H](Cc1cnc[nH]1)C(=O)N[C@H](Cc1ccc2ccccc2c1)C(=O)N[C@@H](CCCNC(=N)N)C(=O)N[C@@H](Cc1c[nH]c2ccccc12)C(=O)NCCCOCCOCCOCCCNC(=O)COCC(=O)NCCCOCCOCCOCCCNC(=O)COCC(=O)N[C@@H](Cc1cnc[nH]1)C(=O)N[C@H](Cc1ccccc1)C(=O)N[C@@H](CCCNC(=N)N)C(=O)N[C@@H](Cc1c[nH]c2ccccc12)C(N)=O`, for which the EC50 in test [8] came out at 5.9 nM. For the same compound, the Activity in test [3] came out at 25%. For the same compound, in test [6], the Ratio EC50 amounted to 3000.

The values above are taken from ChEMBL document CHEMBL4308831, “Developing a Biased Unmatched Bivalent Ligand (BUmBL) Design Strategy to Target the GPCR Homodimer Allosteric Signaling (cAMP over β-Arrestin 2 Recruitment) Within the Melanocortin Receptors” (J Med Chem, 2018).
